Experimental findings from ChEMBL document CHEMBL1833790, “N-(2-{3-[3,5-bis(trifluoromethyl)phenyl]ureido}ethyl)-glycyrrhetinamide (6b): a novel anticancer glycyrrhetinic acid derivative that targets the proteasome and displays anti-kinase activity” (J Med Chem, 2011) are described below.

Activity calls are given as the source filed them. The calls are words filed in the database; no cut-off is given here. Peptide text beside a SMILES is read from it. * marks the point of attachment. Cbz = O=C(OCc1ccccc1)* A value given as a limit tells only on which side of the number the result lay.

Series [1] concerns the target T1, Peroxisome proliferator-activated receptor gamma (Homo sapiens) (UniProt P37231).
T1 sequence (whole entry): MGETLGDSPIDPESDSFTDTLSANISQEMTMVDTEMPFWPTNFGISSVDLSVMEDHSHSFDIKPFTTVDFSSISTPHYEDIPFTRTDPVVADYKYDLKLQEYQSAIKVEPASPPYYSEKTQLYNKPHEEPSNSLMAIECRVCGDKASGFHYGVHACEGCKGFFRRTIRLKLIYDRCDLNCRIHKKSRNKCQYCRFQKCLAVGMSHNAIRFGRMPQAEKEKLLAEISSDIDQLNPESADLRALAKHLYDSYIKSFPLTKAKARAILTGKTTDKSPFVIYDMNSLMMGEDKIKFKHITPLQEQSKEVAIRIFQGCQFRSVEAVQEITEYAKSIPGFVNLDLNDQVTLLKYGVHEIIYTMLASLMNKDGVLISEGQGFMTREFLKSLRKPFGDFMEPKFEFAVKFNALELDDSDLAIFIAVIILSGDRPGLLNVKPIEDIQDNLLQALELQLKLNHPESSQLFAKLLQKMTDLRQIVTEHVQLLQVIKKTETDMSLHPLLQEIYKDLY
Kind of series: Activation of PPARgamma activity in human U373 cells at 60 uM after 6 hrs by spectrophotometric analysis relative to control. It is filed as cell-based. As to conditions: U-373MG ATCC. The gist of the method:
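U373 glioblastoma cells were exposed for 6 h. Nuclear extracts were prepared by hypotonic buffer, NP-40 lysis and a protease-inhibitor extraction buffer. Extracts were bound overnight at 4 °C in a PPAR-γ transcription-factor plate, then probed with primary antibody and HRP anti-rabbit secondary, 1 h each at room temperature. Developer ran 45 min, read at 450 nm. Triplicates, mean ± SD versus control.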

For series [2], the system named is U-373MG ATCC. Kind of series: Inhibition of chymotrypsin-like activity of 20S proteasome in human U373 at 7 uM after 2 days by bioluminescence assay. It is filed as cell-based. The gist of the method:
(§1)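 U373 GBM cells seeded at 5000 cells/mL and grown 48 h, then treated for two days. Cells washed in PBS and permeabilised with 0.025% digitonin. Proteasome-Glo reagent added with Suc-LLVY-Glo (chymotrypsin-like), Z-LRR-Glo (trypsin-like) or Z-nLPnLD-Glo (caspase-like) substrate. Luminescence read after 10 min in the dark and normalised to a parallel MTT viability assay; triplicates. MG-132 at 0.5 μM used as reference.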

Series [3] concerns U-373MG ATCC. The series can be described thus: Inhibition of trypsin-like activity of 20S proteasome in human U373 cells at 7 uM after 2 days by bioluminescence assay. The class given is cell-based. In outline: as §1
Series [4] concerns U-373MG ATCC. The series can be described thus: Inhibition of caspase-like activity of 20S proteasome in human U373 cells at 7 uM after 2 days by bioluminescence assay. The class given is cell-based. In outline: as §1
Series [5] has as its system U-373MG ATCC. The series can be described thus: Inhibition of chymotrypsin-like activity of 20S proteasome in human U373 cells at 60 uM after 2 days by bioluminescence assay. The class given is cell-based. In outline:
as §1

Series [6] concerns U-373MG ATCC. The series can be described thus: Inhibition of trypsin-like activity of 20S proteasome in human U373 cells at 60 uM after 2 days by bioluminescence assay. The class given is cell-based. The gist of the method:
as §1

The subject of series [7] is U-373MG ATCC. Kind of series: Inhibition of caspase-like activity of 20S proteasome in human U373 cells at 60 uM after 2 days by bioluminescence assay. It is filed as cell-based. The gist of the method: as §1
The subject of series [8] is U-373MG ATCC. The series can be described thus: Inhibition of chymotrypsin-like activity of 20S proteasome in human U373 cells at 0.5 uM after 2 days by bioluminescence assay. The class given is cell-based. The gist of the method:
as §1

Series [9] deals with U-373MG ATCC. The series can be described thus: Inhibition of trypsin-like activity of 20S proteasome in human U373 cells at 0.5 uM after 2 days by bioluminescence assay. It is filed as cell-based. In outline: as §1
Series [10] has as its system U-373MG ATCC. Kind of series: Inhibition of caspase-like activity of 20S proteasome in human U373 cells at 0.5 uM after 2 days by bioluminescence assay. The class given is cell-based. The gist of the method:
as §1

Series [11] is described as follows: Chemical stability of the compound in MEM cell culture medium after 7 days by HPLC analysis. The class given is physicochemical. As to conditions: read-out: Stability. The gist of the method:
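Compound incubated in MEM culture medium at 37 °C for 7 days, then analysed by HPLC on RX-C8 (5 μm) column with MeOH–water 90:10 (0.1% TFA), diode-array detection. Expressed as % of incubated compound recovered.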

For a further series, the system named is A549. Kind of series: Growth inhibition in apoptosis-resistant human A549 after 3 days by MTT assay. The settings on record: A549, 72 h. It is filed as functional. The gist of the method:
(§2)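 Cells grown in RPMI with 10% heat-inactivated FCS, 4 mM glutamine, gentamicin and penicillin–streptomycin. Drug exposure 3 days, growth read by MTT colorimetric assay. Nine concentrations from 0.01 to 100 μM in semilog steps, six replicates each; IC50 derived per cell line.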

The next series relates to SK-MEL-28. Kind of series: Growth inhibition in apoptosis-resistant human SK-MEL-28 after 3 days by MTT assay. The class given is functional. The settings on record: SK-MEL-28, 72 h. In outline:
as §2
On the technique in general: Tetrazolium assays rely on reduction of a dye to a coloured formazan, in cell work by metabolically active cells.

Another series relates to T98G. The series can be described thus: Growth inhibition in apoptosis-resistant human T98G after 3 days by MTT assay. The class given is functional. As to conditions: 72 h. In outline:
as §2

A short description of series [12]: Growth inhibition in apoptosis-resistant human U373 after 3 days by MTT assay. It is filed as functional, U-373MG ATCC. As to conditions: U373 MG, 72 h. The gist of the method:
as §2

The subject of the next series is Hs 683. The series can be described thus: Growth inhibition in apoptosis-sensitive human Hs683 after 3 days by MTT assay. It is filed as functional. The settings on record: Hs 683, 72 h. The gist of the method:
as §2

A further series relates to PC-3. The series can be described thus: Growth inhibition in apoptosis-sensitive human PC3 after 3 days by MTT assay. It is filed as functional. As to conditions: PC-3, 72 h. In outline:
as §2

The subject of another series is MCF7. The series can be described thus: Growth inhibition in apoptosis-sensitive human MCF7 after 3 days by MTT assay. The settings on record: MCF7, 72 h. It is filed as functional. In outline:
as §2

For a further series, the system named is B16-F10. Kind of series: Growth inhibition in mouse B16F10 after 3 days by MTT assay. The class given is functional. As to conditions: B16-F10, 72 h. In outline: as §2

For the molecule `CC1(C)[C@@H](O)CC[C@]2(C)[C@H]3C(=O)C=C4[C@@H]5C[C@@](C)(C(=O)NCCN)CC[C@]5(C)CC[C@@]4(C)[C@]3(C)CC[C@@H]12`, the outcome in series [1] was Active. For the same molecule, the inhibition result in the series with U-373MG ATCC [2], in the series on U-373MG ATCC [3], in the series on U-373MG ATCC [4], in the series on U-373MG ATCC [5], with U-373MG ATCC [6] and in the series with U-373MG ATCC [7] was “Active” in each case. For the same molecule, the inhibition result in the series on U-373MG ATCC [8], in the series on U-373MG ATCC [9] and with U-373MG ATCC [10] was “Active” in each case. For the same molecule, the remaining at 168 h in [11] was determined as 90%. Further, the GI50 (usually the concentration at which growth is held to half of that of the control) is 31 µM with A549; greater than 100 µM with SK-MEL-28; greater than 100 µM in the series on T98G; 32 µM in series [12]; 58 µM in the series on Hs 683; 31 µM in the series with PC-3. Moreover, the GI50 in the series with MCF7 stood at 59 µM; in the series on B16-F10 it was 30 µM.
Turning to `CC(C)C[C@@H](C=O)NC(=O)[C@H](CC(C)C)NC(=O)[C@H](CC(C)C)NC(=O)OCc1ccccc1` (Cbz-Leu-Leu-Leu-aldehyde), the inhibition entry with U-373MG ATCC [2], with U-373MG ATCC [3], in the series with U-373MG ATCC [4], with U-373MG ATCC [5], in the series with U-373MG ATCC [6] and in the series on U-373MG ATCC [7] was “Active” throughout. Moreover, the inhibition entry in the series with U-373MG ATCC [8], in the series on U-373MG ATCC [9] and in the series with U-373MG ATCC [10] was “Active” in each case.
